Experimental data reported in ChEMBL document CHEMBL4266027, “Cyanobufalins: Cardioactive Toxins from Cyanobacterial Blooms” (J Nat Prod, 2018).

Key:
SK-OV-3 = assay: Cytotoxicity against human SKOV3 cells assessed as decrease in cell viability after 72 hrs by MTS assay; format: functional, cell-based; details: SK-OV-3, 72 h
Procedure, shortened: (§1)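 Cell proliferation assay using the MTS reagent. Compounds were tested as a dilution series, and EC50 values were derived from the concentration–response data.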

HCT-116 = assay: Cytotoxicity against human HCT116 cells assessed as decrease in cell viability after 72 hrs by MTS assay; format: functional, cell-based; details: HCT-116, 72 h; procedure, shortened: as §1
HepG2 = assay: Cytotoxicity against human HepG2 cells assessed as decrease in cell viability after 72 hrs by MTS assay; format: functional, cell-based; details: HepG2, 72 h; procedure, shortened: as §1
MES-SA = assay: Cytotoxicity against human MESSA cells assessed as decrease in cell viability after 72 hrs by MTS assay; format: functional, cell-based; procedure, shortened: as §1
MES-SA/Dx5 = assay: Cytotoxicity against human MES-SA/Dx5 cells assessed as decrease in cell viability after 72 hrs by MTS assay; format: functional, cell-based; details: MES-SA/Dx5, 72 h; procedure, shortened: as §1
786-0 = assay: Cytotoxicity against human 786-O cells assessed as decrease in cell viability after 72 hrs by MTS assay; format: functional, cell-based; details: 786-0, 72 h; procedure, shortened: as §1
MCF7 = assay: Cytotoxicity against human MCF7 cells assessed as decrease in cell viability after 72 hrs by MTS assay; format: functional, cell-based; details: MCF7, 72 h; procedure, shortened: as §1
BXPC-3 = assay: Cytotoxicity against human BxPC3 cells assessed as decrease in cell viability after 72 hrs by MTS assay; format: functional, cell-based; details: BXPC-3, 72 h; procedure, shortened: as §1
U-87 MG = assay: Cytotoxicity against human U87MG cells assessed as decrease in cell viability after 72 hrs by MTS assay; format: functional, cell-based, U-87MG ATCC; procedure, shortened: as §1
NCI-H1975 = assay: Cytotoxicity against human NCI-H1975 cells assessed as decrease in cell viability after 72 hrs by MTS assay; format: functional, cell-based; details: NCI-H1975, 72 h; procedure, shortened: as §1
HUVEC = assay: Cytotoxicity against human HUVEC cells assessed as decrease in cell viability after 72 hrs by MTS assay; format: cell-based; procedure, shortened: as §1
CCRF S-180 = assay: Cytotoxicity against mouse S180 cells assessed as decrease in cell viability after 72 hrs by MTS assay; format: functional, cell-based; details: CCRF S-180, 72 h; procedure, shortened: as §1
Cardiac muscle cell [1] = assay: Toxicity in human inducible pluripotent stem cell derived cardiomyocytes assessed as change in beating amplitude at 0.32 nM after 8 mins; format: cell-based; details: 0.00032 µM
Procedure, shortened: (§2)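 Human iPSC-derived cardiomyocytes (Cor.4U) were grown to stable beating cultures and monitored by impedance in real time with 20 s recordings. Compounds were given as a dilution series from 0.32 nM to 5 μM, dosed twice 24 h apart, with monitoring over 48 h. Beating amplitude was taken from each negative peak to the following positive peak and reported as % change.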

Cardiac muscle cell [2] = assay: Toxicity in human inducible pluripotent stem cell derived cardiomyocytes assessed as change in beating amplitude at 0.32 nM after 33 mins; format: cell-based; details: 0.55 h, 0.00032 µM; procedure, shortened: as §2
Cardiac muscle cell [3] = assay: Toxicity in human inducible pluripotent stem cell derived cardiomyocytes assessed as change in beating amplitude at 0.32 nM after 66 mins; format: cell-based; details: 1.1 h, 0.00032 µM; procedure, shortened: as §2
Cardiac muscle cell [4] = assay: Toxicity in human inducible pluripotent stem cell derived cardiomyocytes assessed as change in beating amplitude at 0.32 nM after 4 hrs; format: cell-based; details: 0.00032 µM; procedure, shortened: as §2
Cardiac muscle cell [5] = assay: Toxicity in human inducible pluripotent stem cell derived cardiomyocytes assessed as change in beating amplitude at 0.32 nM after 12 hrs; format: cell-based; details: 0.00032 µM; procedure, shortened: as §2
Cardiac muscle cell [6] = assay: Toxicity in human inducible pluripotent stem cell derived cardiomyocytes assessed as change in beating amplitude at 0.32 nM after 24 hrs; format: cell-based; details: 0.00032 µM; procedure, shortened: as §2
Cardiac muscle cell [7] = assay: Toxicity in human inducible pluripotent stem cell derived cardiomyocytes assessed as change in beating amplitude at 0.32 nM after 36 hrs; format: cell-based; details: 0.00032 µM; procedure, shortened: as §2
Cardiac muscle cell [8] = assay: Toxicity in human inducible pluripotent stem cell derived cardiomyocytes assessed as change in beating amplitude at 0.32 nM after 48 hrs; format: cell-based; details: 0.00032 µM; procedure, shortened: as §2
Cardiac muscle cell [9] = assay: Toxicity in human inducible pluripotent stem cell derived cardiomyocytes assessed as change in beating amplitude at 1.6 nM after 33 mins; format: cell-based; details: 0.55 h, 0.0016 µM; procedure, shortened: as §2
Cardiac muscle cell [10] = assay: Toxicity in human inducible pluripotent stem cell derived cardiomyocytes assessed as change in beating amplitude at 1.6 nM after 66 mins; format: cell-based; details: 1.1 h, 0.0016 µM; procedure, shortened: as §2
Cardiac muscle cell [11] = assay: Toxicity in human inducible pluripotent stem cell derived cardiomyocytes assessed as change in beating amplitude at 1.6 nM after 4 hrs; format: cell-based; details: 0.0016 µM; procedure, shortened: as §2
Cardiac muscle cell [12] = assay: Toxicity in human inducible pluripotent stem cell derived cardiomyocytes assessed as change in beating amplitude at 1.6 nM after 12 hrs; format: cell-based; details: 0.0016 µM; procedure, shortened: as §2
Cardiac muscle cell [13] = assay: Toxicity in human inducible pluripotent stem cell derived cardiomyocytes assessed as change in beating amplitude at 1.6 nM after 24 hrs; format: cell-based; details: 0.0016 µM; procedure, shortened: as §2
Cardiac muscle cell [14] = assay: Toxicity in human inducible pluripotent stem cell derived cardiomyocytes assessed as change in beating amplitude at 1.6 nM after 36 hrs; format: cell-based; details: 0.0016 µM; procedure, shortened: as §2
Cardiac muscle cell [15] = assay: Toxicity in human inducible pluripotent stem cell derived cardiomyocytes assessed as change in beating amplitude at 1.6 nM after 48 hrs; format: cell-based; details: 0.0016 µM; procedure, shortened: as §2
Cardiac muscle cell [16] = assay: Toxicity in human inducible pluripotent stem cell derived cardiomyocytes assessed as change in beating amplitude at 8 nM after 33 mins; format: cell-based; details: 0.55 h, 0.008 µM; procedure, shortened: as §2
Cardiac muscle cell [17] = assay: Toxicity in human inducible pluripotent stem cell derived cardiomyocytes assessed as change in beating amplitude at 8 nM after 66 mins; format: cell-based; details: 1.1 h, 0.008 µM
Procedure, shortened: (§3)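 Cor.4U hiPSC-derived cardiomyocytes grown to stable beating cultures, then monitored by impedance in RTCA Cardio plates with 20 s recordings. Compounds tested as a dilution series from 0.32 nM to 5 μM, dosed twice 24 h apart, followed over 48 h. Beating amplitude is taken from each negative peak to the next positive peak and reported as percent change.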

Cardiac muscle cell [18] = assay: Toxicity in human inducible pluripotent stem cell derived cardiomyocytes assessed as change in beating amplitude at 8 nM after 4 hrs; format: cell-based; details: 0.008 µM; procedure, shortened: as §3
Cardiac muscle cell [19] = assay: Toxicity in human inducible pluripotent stem cell derived cardiomyocytes assessed as change in beating amplitude at 8 nM after 12 hrs; format: cell-based; details: 0.008 µM; procedure, shortened: as §2
Cardiac muscle cell [20] = assay: Toxicity in human inducible pluripotent stem cell derived cardiomyocytes assessed as change in beating amplitude at 8 nM after 24 hrs; format: cell-based; details: 0.008 µM; procedure, shortened: as §2
Cardiac muscle cell [21] = assay: Toxicity in human inducible pluripotent stem cell derived cardiomyocytes assessed as change in beating amplitude at 8 nM after 36 hrs; format: cell-based; details: 0.008 µM; procedure, shortened: as §3
Cardiac muscle cell [22] = assay: Toxicity in human inducible pluripotent stem cell derived cardiomyocytes assessed as change in beating amplitude at 8 nM after 48 hrs; format: cell-based; details: 0.008 µM; procedure, shortened: as §3
Cardiac muscle cell [23] = assay: Toxicity in human inducible pluripotent stem cell derived cardiomyocytes assessed as change in beating amplitude at 40 nM after 33 mins; format: cell-based; details: 0.55 h, 0.04 µM; procedure, shortened: as §2
Cardiac muscle cell [24] = assay: Toxicity in human inducible pluripotent stem cell derived cardiomyocytes assessed as change in beating amplitude at 40 nM after 66 mins; format: cell-based; details: 1.1 h, 0.04 µM; procedure, shortened: as §2
Cardiac muscle cell [25] = assay: Toxicity in human inducible pluripotent stem cell derived cardiomyocytes assessed as change in beating amplitude at 40 nM after 48 hrs; format: cell-based; details: 0.04 µM; procedure, shortened: as §2
Cardiac muscle cell [26] = assay: Toxicity in human inducible pluripotent stem cell derived cardiomyocytes assessed as change in beating amplitude at 1.6 nM after 8 mins; format: cell-based; details: 0.0016 µM; procedure, shortened: as §2
Cardiac muscle cell [27] = assay: Toxicity in human inducible pluripotent stem cell derived cardiomyocytes assessed as change in beating amplitude at 8 nM after 8 mins; format: cell-based; details: 0.008 µM; procedure, shortened: as §3
Cardiac muscle cell [28] = assay: Toxicity in human inducible pluripotent stem cell derived cardiomyocytes assessed as change in beating amplitude at 40 nM after 8 mins; format: cell-based; details: 0.04 µM; procedure, shortened: as §2
Cardiac muscle cell [29] = assay: Toxicity in human inducible pluripotent stem cell derived cardiomyocytes assessed as increase in beating amplitude at >40 nM; format: cell-based; procedure, shortened: as §3

In the case of C[C@]12CC[C@H](O)C[C@H]1CC[C@@H]1[C@@H]2CC[C@]2(C)[C@@H](c3ccc(=O)oc3)CC[C@]12O [BUFALIN], the EC50 (SK-OV-3) is reported as 10 nM, the EC50 (HCT-116) is reported as 11 nM and the EC50 (HepG2) is reported as 35 nM. The EC50 (MES-SA) was 28 nM, the EC50 (MES-SA/Dx5) was 18 nM and the EC50 (786-0) was 7.5 nM. The EC50 (MCF7) was 42 nM, the EC50 (BXPC-3) was 11 nM and the EC50 (U-87 MG) was 14 nM. For the same compound, the EC50 (NCI-H1975) was 13 nM, the EC50 (HUVEC) was 12 nM and the EC50 (CCRF S-180) was over 20000 nM. It also gave an Activity (Cardiac muscle cell [1]) of -3%, an Activity (Cardiac muscle cell [2]) of -2% and an Activity (Cardiac muscle cell [3]) of -4.4%. It also gave an Activity (Cardiac muscle cell [4]) of 12%, an Activity (Cardiac muscle cell [5]) of 17% and an Activity (Cardiac muscle cell [6]) of 32%. The Activity (Cardiac muscle cell [7]) was 62%, the Activity (Cardiac muscle cell [8]) was 42% and the Activity (Cardiac muscle cell [9]) was -0.6%. The Activity (Cardiac muscle cell [10]) was -2.7%, the Activity (Cardiac muscle cell [11]) was 11% and the Activity (Cardiac muscle cell [12]) was 8.9%. The Activity (Cardiac muscle cell [13]) was 4.3%, the Activity (Cardiac muscle cell [14]) was -2.9% and the Activity (Cardiac muscle cell [15]) was -10%. For the same compound, the Activity (Cardiac muscle cell [16]) was 3.1%, the Activity (Cardiac muscle cell [17]) was 10% and the Activity (Cardiac muscle cell [18]) was 34%. For the same compound, the Activity (Cardiac muscle cell [19]) was 35%, the Activity (Cardiac muscle cell [20]) was -22% and the Activity (Cardiac muscle cell [21]) was 7.6%. For the same compound, the Activity (Cardiac muscle cell [22]) was -32%, the Activity (Cardiac muscle cell [23]) was 21% and the Activity (Cardiac muscle cell [24]) was -62%. It also gave an Activity (Cardiac muscle cell [25]) of -84.3%, an Activity (Cardiac muscle cell [26]) of 1.8% and an Activity (Cardiac muscle cell [27]) of 2.8%. For the same compound, the Activity (Cardiac muscle cell [28]) was 8.5% and the Activity (Cardiac muscle cell [29]) was “Toxic”.
